Results: ChEMBL document CHEMBL3352791, “Thioaryl naphthylmethanone oxime ether analogs as novel anticancer agents” (J Med Chem, 2014)
Activity calls are given as the source filed them. No cut-off for these calls is given here.

How the values were obtained:
[1] = biological target: Plasminogen activator inhibitor 1 (Homo sapiens) (UniProt P05121); assay: Inhibition of EGF-induced […] PAI-1 in human MDA-MB-231 cells at 1 uM by ELISA; format: cell-based
In short: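 MDA-MB-231 cells treated at 1µM for 24 h with or without EGF. PAI-1 in conditioned medium measured by ELISA.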

[2] = test system: MDA-MB-231; assay: Inhibition of TGFbeta expression in human MDA-MB-231 cells at 5 uM by ELISA; format: functional, cell-based
[3] = test system: MDA-MB-231; assay: Induction of apoptosis in human […] MDA-MB-231 cells assessed as increase in Bax to Bcl2 ratio at 5 uM after 24 hrs by immunoblotting analysis; format: functional, cell-based
[4] = biological target: Dual specificity calcium/calmodulin-dependent 3',5'-cyclic nucleotide phosphodiesterase 1A (Homo sapiens) (UniProt P54750); assay: Inhibition of PDE1A3 (unknown origin) activity at 1 to 10 uM
Chain of Dual specificity calcium/calmodulin-dependent 3',5'-cyclic nucleotide phosphodiesterase 1A (Homo sapiens) (P54750 whole entry, canonical isoform): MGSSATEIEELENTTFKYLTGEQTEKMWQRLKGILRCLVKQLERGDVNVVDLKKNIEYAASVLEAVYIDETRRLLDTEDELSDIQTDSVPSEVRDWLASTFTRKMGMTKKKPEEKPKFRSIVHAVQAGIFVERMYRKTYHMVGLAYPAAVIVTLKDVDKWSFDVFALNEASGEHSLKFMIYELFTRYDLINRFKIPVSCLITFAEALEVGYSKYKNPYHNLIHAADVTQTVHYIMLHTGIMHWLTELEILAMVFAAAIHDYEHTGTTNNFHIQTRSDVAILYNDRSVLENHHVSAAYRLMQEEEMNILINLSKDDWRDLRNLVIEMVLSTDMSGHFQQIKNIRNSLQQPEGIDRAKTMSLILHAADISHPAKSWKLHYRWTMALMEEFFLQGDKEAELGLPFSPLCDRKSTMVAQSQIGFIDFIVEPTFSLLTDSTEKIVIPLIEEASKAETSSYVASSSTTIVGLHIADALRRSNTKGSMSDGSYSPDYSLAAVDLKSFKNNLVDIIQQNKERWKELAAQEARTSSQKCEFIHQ
In short: (§1)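 Recombinant PDE isoform activity was read by fluorescence polarization. A binding reagent complexes with the nucleotide monophosphate that the phosphodiesterase generates from cAMP/cGMP, and this raises the polarization of the labelled substrate. Reference standards were PDE1A3 10µM IBMX, PDE2A3 1nM BAY 60-7550, PDE3CAT 1µM cilostazol, PDE4CAT rolipram, PDE5CAT 0.1µM sildenafil, PDE7A […], PDE8A1 10µM BRL-50481, PDE9A1 1µM SB 36216 and PDE11A1 dipyridamole.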

[5] = biological target: T1, Signal transducer and activator of transcription 1-alpha/beta (Homo sapiens) (UniProt P42224); assay: Inhibition of EGF-induced STAT1 phosphorylation in human MDA-MB-231 cells at 1 uM by ELISA; format: cell-based
T1 sequence (whole entry): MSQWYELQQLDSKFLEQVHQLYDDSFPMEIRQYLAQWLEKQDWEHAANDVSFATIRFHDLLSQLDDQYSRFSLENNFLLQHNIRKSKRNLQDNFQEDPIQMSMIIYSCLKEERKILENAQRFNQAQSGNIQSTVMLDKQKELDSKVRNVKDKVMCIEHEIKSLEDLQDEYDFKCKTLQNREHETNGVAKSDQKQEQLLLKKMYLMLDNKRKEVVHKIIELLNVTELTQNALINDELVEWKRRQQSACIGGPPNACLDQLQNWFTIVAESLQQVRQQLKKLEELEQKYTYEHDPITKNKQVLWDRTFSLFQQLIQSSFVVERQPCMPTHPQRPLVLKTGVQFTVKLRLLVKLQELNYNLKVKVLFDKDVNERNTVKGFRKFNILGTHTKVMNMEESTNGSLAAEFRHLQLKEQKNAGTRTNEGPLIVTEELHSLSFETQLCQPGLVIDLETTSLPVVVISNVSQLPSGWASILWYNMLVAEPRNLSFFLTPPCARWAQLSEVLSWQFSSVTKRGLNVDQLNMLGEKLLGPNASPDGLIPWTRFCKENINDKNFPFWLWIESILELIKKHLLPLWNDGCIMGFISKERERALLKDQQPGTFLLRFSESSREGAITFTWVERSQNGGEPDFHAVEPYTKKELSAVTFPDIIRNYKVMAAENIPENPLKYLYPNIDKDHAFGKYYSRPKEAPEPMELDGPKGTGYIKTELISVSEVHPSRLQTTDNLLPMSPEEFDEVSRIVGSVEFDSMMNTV

[6] = test system: MDA-MB-231; assay: Cytotoxicity against human […] cells assessed as cell viability at 5 uM by MTT assay in presence of z-LEHD-FMK caspase-9 inhibitor; format: functional, cell-based
In short: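 Cells seeded 1×10^4/well in DMEM with 10% FBS, adhered overnight, serum-starved 4 h; pre-incubated 2 h with Z-IETD-FMK or Z-LEHD-FMK (10µM each), then 5μM compound for a further 24 h; viability by MTT.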

[7] = biological target: ETS domain-containing protein Elk-1 (Homo sapiens) (UniProt P19419); assay: Inhibition of basal level ELK1 phosphorylation in human MDA-MB-231 cells at 1 uM by ELISA; format: cell-based
Chain of ETS domain-containing protein Elk-1 (Homo sapiens) (P19419 whole entry, the tested form may be a part): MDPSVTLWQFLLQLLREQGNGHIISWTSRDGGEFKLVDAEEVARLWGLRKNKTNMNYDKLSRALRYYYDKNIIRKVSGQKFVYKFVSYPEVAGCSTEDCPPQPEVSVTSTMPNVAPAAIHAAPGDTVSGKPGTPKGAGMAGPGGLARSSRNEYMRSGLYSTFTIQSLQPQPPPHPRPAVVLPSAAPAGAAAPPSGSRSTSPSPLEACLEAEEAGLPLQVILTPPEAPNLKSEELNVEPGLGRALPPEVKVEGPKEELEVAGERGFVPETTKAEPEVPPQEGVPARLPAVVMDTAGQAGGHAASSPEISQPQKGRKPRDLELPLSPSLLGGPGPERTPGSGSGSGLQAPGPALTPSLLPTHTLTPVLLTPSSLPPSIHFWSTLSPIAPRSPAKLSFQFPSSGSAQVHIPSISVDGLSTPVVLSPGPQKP

[8] = biological target: RAC-alpha serine/threonine-protein kinase (Homo sapiens) (UniProt P31749); assay: Inhibition of EGF-induced AKT phosphorylation in human MCF7 cells at 1 uM by ELISA; format: cell-based
Chain of RAC-alpha serine/threonine-protein kinase (Homo sapiens) (P31749 whole entry): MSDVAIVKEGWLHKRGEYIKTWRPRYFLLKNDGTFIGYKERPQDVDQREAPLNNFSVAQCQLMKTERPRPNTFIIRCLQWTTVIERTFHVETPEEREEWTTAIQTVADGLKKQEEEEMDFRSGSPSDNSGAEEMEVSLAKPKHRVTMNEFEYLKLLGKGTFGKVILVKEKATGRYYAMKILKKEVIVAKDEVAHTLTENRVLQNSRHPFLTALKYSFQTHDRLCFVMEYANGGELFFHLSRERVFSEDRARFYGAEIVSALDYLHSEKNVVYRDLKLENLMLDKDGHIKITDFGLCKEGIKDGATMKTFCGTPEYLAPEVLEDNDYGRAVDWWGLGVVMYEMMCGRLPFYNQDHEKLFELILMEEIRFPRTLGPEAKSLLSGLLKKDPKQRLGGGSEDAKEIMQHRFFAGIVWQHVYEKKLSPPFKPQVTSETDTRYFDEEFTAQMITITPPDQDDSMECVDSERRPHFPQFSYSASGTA

[9] = biological target: Epidermal growth factor receptor (Homo sapiens) (UniProt P00533); assay: Inhibition of EGF-induced EGFR phosphorylation at Tyr992 in human MDA-MB-231 cells at 1 uM by ELISA; format: cell-based
Chain of Epidermal growth factor receptor (Homo sapiens) (P00533 whole entry): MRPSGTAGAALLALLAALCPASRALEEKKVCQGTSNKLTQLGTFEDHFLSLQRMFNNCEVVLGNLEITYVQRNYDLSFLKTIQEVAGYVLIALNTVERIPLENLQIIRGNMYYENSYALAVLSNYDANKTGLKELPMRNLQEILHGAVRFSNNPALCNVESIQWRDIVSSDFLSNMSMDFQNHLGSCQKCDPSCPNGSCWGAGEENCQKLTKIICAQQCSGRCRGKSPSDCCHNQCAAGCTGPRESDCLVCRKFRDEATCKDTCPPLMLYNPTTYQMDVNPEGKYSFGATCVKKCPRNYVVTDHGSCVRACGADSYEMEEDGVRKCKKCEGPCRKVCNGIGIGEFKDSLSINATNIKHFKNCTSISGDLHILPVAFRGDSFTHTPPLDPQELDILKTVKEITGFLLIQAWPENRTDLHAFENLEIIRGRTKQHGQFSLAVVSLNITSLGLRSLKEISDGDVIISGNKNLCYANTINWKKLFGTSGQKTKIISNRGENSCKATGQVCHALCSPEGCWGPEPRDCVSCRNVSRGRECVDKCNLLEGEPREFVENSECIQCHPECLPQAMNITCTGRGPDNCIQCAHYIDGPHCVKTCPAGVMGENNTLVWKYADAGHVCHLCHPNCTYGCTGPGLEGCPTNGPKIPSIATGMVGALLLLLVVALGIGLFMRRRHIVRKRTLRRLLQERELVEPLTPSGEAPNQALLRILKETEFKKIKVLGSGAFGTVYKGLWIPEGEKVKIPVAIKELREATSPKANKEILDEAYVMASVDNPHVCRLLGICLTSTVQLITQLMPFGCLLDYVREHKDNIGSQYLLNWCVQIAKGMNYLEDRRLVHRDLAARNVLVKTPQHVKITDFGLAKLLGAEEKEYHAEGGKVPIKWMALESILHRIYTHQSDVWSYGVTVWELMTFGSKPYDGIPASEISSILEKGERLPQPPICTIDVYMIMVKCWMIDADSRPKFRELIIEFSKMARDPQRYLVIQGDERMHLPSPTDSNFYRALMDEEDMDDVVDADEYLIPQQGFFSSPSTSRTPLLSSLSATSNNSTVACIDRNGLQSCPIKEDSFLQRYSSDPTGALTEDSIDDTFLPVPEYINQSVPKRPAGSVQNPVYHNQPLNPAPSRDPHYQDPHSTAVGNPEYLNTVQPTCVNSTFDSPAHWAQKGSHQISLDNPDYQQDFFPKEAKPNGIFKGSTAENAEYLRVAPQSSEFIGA

[10] = biological target: High affinity cGMP-specific 3',5'-cyclic phosphodiesterase 9A (Homo sapiens) (UniProt O76083); assay: Inhibition of PDE9A1 (unknown origin) activity at 1 to 10 uM; in short: as §1
Chain of High affinity cGMP-specific 3',5'-cyclic phosphodiesterase 9A (Homo sapiens) (O76083 whole entry): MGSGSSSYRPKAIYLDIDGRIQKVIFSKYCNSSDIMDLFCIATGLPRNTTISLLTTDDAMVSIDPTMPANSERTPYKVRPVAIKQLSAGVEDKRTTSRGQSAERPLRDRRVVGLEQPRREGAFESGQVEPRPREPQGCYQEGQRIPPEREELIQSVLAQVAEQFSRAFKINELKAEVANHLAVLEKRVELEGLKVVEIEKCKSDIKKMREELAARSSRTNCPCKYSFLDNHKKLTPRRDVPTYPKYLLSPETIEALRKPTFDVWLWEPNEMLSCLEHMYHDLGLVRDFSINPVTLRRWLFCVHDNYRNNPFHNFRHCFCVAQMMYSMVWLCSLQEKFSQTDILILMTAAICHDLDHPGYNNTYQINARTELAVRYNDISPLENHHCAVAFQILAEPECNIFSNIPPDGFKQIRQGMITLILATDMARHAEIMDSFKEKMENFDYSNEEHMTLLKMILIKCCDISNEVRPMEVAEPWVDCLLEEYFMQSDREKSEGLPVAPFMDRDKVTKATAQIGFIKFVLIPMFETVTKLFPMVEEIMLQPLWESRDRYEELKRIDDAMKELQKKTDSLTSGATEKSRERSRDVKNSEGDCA

[11] = test system: MDA-MB-231; assay: Inhibition of basal cell migration in human MDA-MB-231 cells assessed as […] at 1 uM after 24 hrs by wound healing assay; format: functional, cell-based
[12] = biological target: Epidermal growth factor receptor (Homo sapiens) (UniProt P00533); assay: Inhibition of EGF-induced EGFR phosphorylation at Tyr1068 in human MDA-MB-231 cells at 0.5 uM by ELISA; format: cell-based
In short: (§2)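 MDA-MB-231 cells pretreated 1 h in serum-free medium, then EGF-stimulated for 15 min and lysed. Equal lysate protein (Bradford) assayed by ELISA kits for p-EGFR (Tyr1068, Tyr845, Tyr1173) and p-HER2. Absorbance read at 450 nm, normalized to total EGFR or HER2.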

[13] = biological target: High affinity 3',5'-cyclic-AMP phosphodiesterase 7A (Homo sapiens) (UniProt Q13946); assay: Inhibition of PDE7A (unknown origin) activity at 1 to 10 uM; in short: as §1
Chain of High affinity 3',5'-cyclic-AMP phosphodiesterase 7A (Homo sapiens) (Q13946 whole entry): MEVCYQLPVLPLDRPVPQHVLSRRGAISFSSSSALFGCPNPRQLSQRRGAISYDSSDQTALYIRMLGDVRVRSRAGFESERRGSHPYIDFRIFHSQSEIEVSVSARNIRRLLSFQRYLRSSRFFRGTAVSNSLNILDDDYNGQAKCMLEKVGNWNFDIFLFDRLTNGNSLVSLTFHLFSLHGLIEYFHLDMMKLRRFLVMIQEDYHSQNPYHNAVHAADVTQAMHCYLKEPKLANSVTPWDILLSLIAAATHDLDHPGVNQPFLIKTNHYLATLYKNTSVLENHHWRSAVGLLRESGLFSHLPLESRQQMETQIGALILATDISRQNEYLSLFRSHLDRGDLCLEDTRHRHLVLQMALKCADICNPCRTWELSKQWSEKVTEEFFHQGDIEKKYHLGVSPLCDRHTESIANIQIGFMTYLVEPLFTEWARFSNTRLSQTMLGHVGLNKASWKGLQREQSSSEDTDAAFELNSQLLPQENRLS

[14] = biological target: Epidermal growth factor receptor (Homo sapiens) (UniProt P00533); assay: Inhibition of EGF-induced EGFR phosphorylation at Tyr1148 in human MCF7 cells at 1 uM by ELISA; format: cell-based
[15] = biological target: Epidermal growth factor receptor (Homo sapiens) (UniProt P00533); assay: Inhibition of EGF-induced EGFR phosphorylation at Tyr1173 in human MDA-MB-231 cells at 0.1 uM by ELISA; format: cell-based; in short: as §2
[16] = test system: MDA-MB-231; assay: Antiproliferative activity against human ER-positive MDA-MB-231 cells after 72 hrs by MTT assay; format: functional, cell-based; conditions: MDA-MB-231, 72 h
[17] = test system: MDA-MB-231; assay: Cell cycle arrest in human […] cells assessed as accumulation at G2 phase at 5 uM by propidium iodide staining by FACS analysis (reference value: 22.74%); format: functional
[18] = test system: MCF7; assay: Cell cycle arrest in human […] cells assessed as accumulation at subG1 phase at 7.5 uM by propidium iodide staining by FACS analysis (reference value: 0.1%); format: functional
[19] = test system: Ishikawa; assay: Antiproliferative activity against human ER-positive Ishikawa cells after 24 hrs by MTT assay; format: functional, cell-based; conditions: ishikawa
[20] = Cytotoxicity against human MCF10A cells after 72 hrs by MTT assay; format: ADME, cell-based; conditions: MCF-10A
[21] = test system: MCF7; assay: Cell cycle arrest in human […] MCF7 cells assessed as accumulation at S phase at 2.5 uM by propidium iodide staining by FACS analysis (reference value: 24.76%); format: functional
[22] = test system: MDA-MB-231; assay: Cell cycle arrest in human […] cells assessed as accumulation at G1 phase at 2.5 uM by propidium iodide staining by FACS analysis (reference value: 63.74%); format: functional

Chain of Plasminogen activator inhibitor 1 (Homo sapiens) (P05121 whole entry): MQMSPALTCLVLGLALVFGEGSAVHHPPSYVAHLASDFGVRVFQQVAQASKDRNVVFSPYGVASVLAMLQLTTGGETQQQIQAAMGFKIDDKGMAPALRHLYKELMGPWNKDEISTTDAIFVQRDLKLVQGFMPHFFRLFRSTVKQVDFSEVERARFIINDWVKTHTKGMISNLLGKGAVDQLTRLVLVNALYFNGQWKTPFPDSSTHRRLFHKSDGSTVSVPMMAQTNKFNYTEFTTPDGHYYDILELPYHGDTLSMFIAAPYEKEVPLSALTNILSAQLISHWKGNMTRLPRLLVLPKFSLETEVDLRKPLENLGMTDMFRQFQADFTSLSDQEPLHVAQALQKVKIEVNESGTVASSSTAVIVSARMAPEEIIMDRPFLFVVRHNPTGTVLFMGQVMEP

## CCN(CC)CCO/N=C(\c1ccc(SC)cc1)c1cccc2ccccc12
[1]
  inhibition: Active
[2]
  inhibition: inactive
[3]
  Activity: Active
[4]
  inhibition: inactive
[5]
  inhibition: inactive
[6]
  Activity: inactive
[7]
  inhibition: Active
[8]
  inhibition: Active
[9]
  inhibition: Active
[10]
  inhibition: inactive
[11]
  inhibition: Active
[12]
  inhibition: Active
[13]
  inhibition: inactive
[14]
  inhibition: Active
[15]
  inhibition: Active

## CCN(CC)CCO/N=C(\c1ccc(SC)cc1)c1cccc2ccccc12.O=C(O)C(=O)O
[16]
  EC50: 1 µM
[17]
  Activity: 8.5%
[18]
  Activity: 0.4%
[19]
  EC50: 12 µM
[20]
  IC50: 50 µM
[21]
  Activity: 16.82%
[22]
  Activity: 80.13%
